Here are results for seven compounds from ChEMBL document CHEMBL1909506, “Synthesis and anti-tumor activities of N'-benzylidene-2-(4-oxothieno[2,3-d]pyrimidin-3(4H)-yl)acetohydrazone derivatives” (Bioorg Med Chem Lett, 2011).

Assay [1] concerns A549. Briefly: Cytotoxicity against human A549 cells assessed as growth inhibition at 20 uM after 48 hrs by MTT assay. Format: functional. The following applies: for inhibition of growth at 20 µM: A549, 48 h, read-out: GI. In a few lines: (§1)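 Single-concentration screen at 20 µM. Cell growth inhibition read by standard MTT assay after 48 h treatment and expressed as inhibition ratio.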
A general note: Formazan colour is commonly taken as a measure of viable cells.

The subject of assay [2] is HeLa. Briefly: Cytotoxicity against human HeLa cells assessed as growth inhibition at 20 uM after 48 hrs by MTT assay. Format: functional. The note with it: for inhibition of growth at 20 µM: read-out: GI. In a few lines:
as §1

In assay [3] the test system is MDA-MB-231. Nature of the assay: Cytotoxicity against human MDA-MB-231 cells assessed as growth inhibition at 20 uM after 48 hrs by MTT assay. Format: functional. The following applies: for inhibition of growth at 20 µM: MDA-MB-231, 48 h, read-out: GI. In a few lines: as §1
A further assay has as its system HEK-293T. Briefly: Cytotoxicity against human HEK293T cells assessed as growth inhibition after 48 hrs by MTT assay. Format: cell-based. In a few lines: (§2)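 Dose-response MTT assay, 48 h exposure. Compounds run at multiple concentrations; IC50 taken as the concentration giving 50% growth inhibition. HEK-293T (human embryonic kidney cells transformed with adenovirus 5 DNA and SV40 large T-antigen) served as the normal-cell model.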

Assay [4] deals with HeLa. Briefly: Induction of apoptosis in human HeLa cells assessed as sub-diploid DNA content at 20 uM after 24 hrs using PI staining by flow cytometry (reference value: 6%). In kind it is functional.
Assay [5] concerns HeLa. Nature of the assay: Induction of apoptosis in human HeLa cells assessed as increase in level of cleaved caspase-3 at 20 uM after 12 hrs by immunoblotting. Format: functional, cell-based. (In general: In western blotting, separated proteins are transferred to a membrane and probed.)
Assay [6] deals with HeLa. Briefly: Induction of apoptosis in human HeLa cells assessed as increase in level of cleaved PARP at 20 uM after 12 hrs by immunoblotting. In kind it is functional, cell-based.
The test system of assay [7] is HeLa. Briefly: Cytotoxicity against human HeLa cells assessed as growth inhibition after 48 hrs by MTT assay. In kind it is functional, cell-based. The essentials: as §2
In assay [8] the test system is A549. Briefly: Cytotoxicity against human A549 cells assessed as growth inhibition after 48 hrs by MTT assay. Format: functional, cell-based. The following applies: for IC50: A549, 48 h. The essentials:
as §2

In assay [9] the test system is MDA-MB-231. Nature of the assay: Cytotoxicity against human MDA-MB-231 cells assessed as growth inhibition after 48 hrs by MTT assay. Format: functional, cell-based. The note with it: for IC50: MDA-MB-231, 48 h. In a few lines: as §2
In assay [10] the target is Induced myeloid leukemia cell differentiation protein Mcl-1 (Homo sapiens) (UniProt Q07820). Nature of the assay: Inhibition of mouse/human MCL1 expressed in Escherichia coli BL21 at 1 uM to 50 uM using FAM-labeled Bid-BH3 as tracer by fluorescence polarization assay. (Fluorescence polarisation rises when a labelled molecule tumbles more slowly, as on binding a larger partner.)

For assay [11] the target is unchanged. Briefly: Inhibition of mouse/human MCL1 expressed in Escherichia coli BL21 at 50 uM using FAM-labeled Bid-BH3 as tracer by fluorescence polarization assay.
The test system of assay [12] is HeLa. Briefly: Induction of apoptosis in human HeLa cells at 20 uM after 24 hrs using PI staining by flow cytometry relative to control. In kind it is functional.

Structures are written as SMILES. Active and inactive are the calls of the source. The rule behind the calls is not given here. Bounds are passed on as bounds.

A word on the IC50: it is the concentration that gives 50% inhibition. What is called inhibition is the percentage by which the read-out fell short of the control. As for `O=C(Cn1cnc2scc(-c3ccc(Cl)cc3)c2c1=O)N/N=C/c1ccc(Cl)c([N+](=O)[O-])c1`, the inhibition of growth at 20 µM with A549 [1] turned out to be 58%; in the assay on HeLa [2], 74%; in the assay on MDA-MB-231 [3], 78%. The IC50 in the assay on HEK-293T is over 50 µM; in the assay with HeLa [7], 11 µM; in the assay with A549 [8], 20 µM; with MDA-MB-231 [9] it was 32 µM. In addition, the Activity in the assay with HeLa [4] is reported as 22%. Moreover, the result in the assay with HeLa [5] and in the assay with HeLa [6] was Active. For the same compound, the “growth inhibition (GI)” value in the assay with HeLa [7], with A549 [8] and in the assay with MDA-MB-231 [9] was “Dose-dependent effect” each time. Further, the inhibition result in [10] is “inactive”.

Consider `O=C(Cn1cnc2scc(-c3ccc4ccccc4c3)c2c1=O)N/N=C/c1ccc(O)c(O)c1`, for which the “growth inhibition (GI)” value in the assay on A549 [1], with HeLa [2] and in the assay on MDA-MB-231 [3] was “inactive” in each case. Also, the inhibition in [11] is 40%. The inhibition entry in assay [10] is “inactive”.

`O=C(Cn1cnc2sc3c(c2c1=O)CCCCC3)N/N=C/c1ccc(Cl)c([N+](=O)[O-])c1`: the “growth inhibition (GI)” value in the assay with A549 [1] was “inactive”. In addition, the inhibition of growth at 20 µM in the assay on HeLa [2] worked out at 96%; in the assay on MDA-MB-231 [3], 66%. Further, the IC50 was over 50 µM in the assay with HEK-293T, 6 µM in the assay with HeLa [7], over 50 µM with A549 [8] and 23 µM with MDA-MB-231 [9]. In the assay with HeLa [12], this compound had an Activity of 6%. In addition, in assay [10], the inhibition result is “inactive”.

For the compound `O=C(Cn1cnc2scc(-c3ccccc3)c2c1=O)N/N=C/c1ccc(Cl)c([N+](=O)[O-])c1`, the results for the inhibition of growth at 20 µM in the assay with A549 [1], in the assay on HeLa [2] and in the assay with MDA-MB-231 [3] were 66%, 64% and 29%, respectively. Besides, the IC50 in the assay with HEK-293T is over 50 µM; in the assay with HeLa [7], 11 µM; in the assay with A549 [8] it was 16 µM; in the assay on MDA-MB-231 [9], 20 µM. The “growth inhibition (GI)” value with HeLa [7], with A549 [8] and with MDA-MB-231 [9] was “Dose-dependent effect” each time. The compound further had an Activity in the assay with HeLa [12] of 8%. The inhibition result in [10] was “inactive”.

On to `Cc1cc(-c2csc3ncn(CC(=O)N/N=C/c4ccc(Cl)c(F)c4)c(=O)c23)ccc1Cl`, for which the inhibition of growth at 20 µM with A549 [1] is 51%; with HeLa [2], 52%; in the assay on MDA-MB-231 [3] it was 74%. Besides, the IC50 in the assay with HEK-293T is over 50 µM; in the assay with HeLa [7] it was 15 µM; in the assay with A549 [8], 17 µM; in the assay on MDA-MB-231 [9], 16 µM. Also, the Activity with HeLa [4] is 27%. The result in the assay with HeLa [5] and with HeLa [6] was Active. For the same compound, the “growth inhibition (GI)” value in the assay on HeLa [7], in the assay on A549 [8] and with MDA-MB-231 [9] was “Dose-dependent effect” throughout. Moreover, the inhibition in [11] came out at 40%. Further, in assay [10], the inhibition result is “inactive”.

Take `Cc1csc2ncn(CC(=O)N/N=C/c3ccccc3O)c(=O)c12`: the “growth inhibition (GI)” value in the assay on A549 [1] and with HeLa [2] was “inactive” throughout. Further, the inhibition of growth at 20 µM in the assay on MDA-MB-231 [3] stood at 30%. Further, the inhibition in assay [11] amounted to 40%. The inhibition result in [10] was “inactive”.

For the compound `O=C(Cn1cnc2scc(-c3ccc4ccccc4c3)c2c1=O)N/N=C/c1ccc(Cl)c([N+](=O)[O-])c1`, the figures for the inhibition of growth at 20 µM with A549 [1], in the assay on HeLa [2] and with MDA-MB-231 [3] were 69%, 69% and 55%, respectively. Besides, the 50% inhibitory concentration (IC50) is over 50 µM with HEK-293T, 24 µM with HeLa [7], 13 µM with A549 [8] and 20 µM in the assay on MDA-MB-231 [9]. The Activity in the assay with HeLa [4] was found to be 20%. The outcome in the assay with HeLa [5] and with HeLa [6] was Active. The “growth inhibition (GI)” value in the assay with HeLa [7], in the assay on A549 [8] and in the assay on MDA-MB-231 [9] was “Dose-dependent effect” in each case. Also, the inhibition result in [10] is “inactive”.
